Activity calls are given as the source filed them. No cut-off for these calls is given here.
How the values were obtained:
PC-3 = test: Antiproliferative activity against human PC3 cells after 12 hrs by MTT assay; format: functional, cell-based; conditions: PC-3, 12 h
How it was run: (§1)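 MTT assay. Cells grown as monolayers in DMEM with 10% FBS, 2 mM glutamine and penicillin/streptomycin at 37 °C, 5% CO2. Seeded at 1×10^4 cells/well and held 12 h before serial compound dilutions were added. Final DMSO was under 1% (v/v). MTT (2 mg/ml) was present for the last 1.5 h; the formazan was dissolved in DMSO and read at 570 nm. IC50 interpolated from dose-response curves; mean ± sem of four to six experiments.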

A549 = test: Antiproliferative activity against human A549 cells after 12 hrs by MTT assay; format: functional, cell-based; conditions: A549, 12 h; how it was run: as §1
[1] = Antiproliferative activity against human BT-483 cells after 12 hrs by MTT assay; format: functional, cell-based; conditions: BT-483, 12 h; how it was run: as §1
HeLa [2] = test: Antiproliferative activity against human HeLa cells after 12 hrs by MTT assay; format: functional, cell-based; how it was run: as §1
[3] = Antiproliferative activity against human SKHep cells after 12 hrs by MTT assay; format: functional, cell-based; how it was run: as §1
HeLa [4] = test: Cell cycle arrest in human HeLa cells assessed as accumulation at G1 phase at 20 uM after 24 hrs using propidium iodide staining by FACS analysis; format: functional, cell-based
HeLa [5] = test: Antiproliferative activity against human HeLa cells at 3 uM after 30 hrs by MTT assay; format: functional
How it was run: (§2)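 HeLa cells at 10^4 cells/well were given the compound at 1.0, 3.0 or 10 μM, alongside an untreated control and a 0.1% DMSO control. Proliferation was followed by MTT at several time points over a 30 h period.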

HeLa [6] = test: Antiproliferative activity against human HeLa cells assessed as DNA fragmentation at 10 uM after 24 hrs using […] DAPI staining by fluorescence microscopy; format: functional, cell-based
How it was run: (§3)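 HeLa cells grown on cover glasses were treated 24 h with 5 or 10 μM compound, with untreated and 0.5% DMSO controls. They were fixed in 4% paraformaldehyde, glycine-washed and permeabilized with 2% FBS/0.4% Triton X-100. Nuclei were stained with DAPI (0.1 μg/ml) for 5 min in the dark, and DNA fragmentation was examined by fluorescence microscopy.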

HeLa [7] = test: Cell cycle arrest in human HeLa cells assessed as accumulation at sub-G1 phase after 24 hrs using propidium iodide staining by FACS analysis; format: functional, cell-based
How it was run: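 HeLa cells were treated 24 h with compound at 5 or 20 μM, with a 0.5% DMSO control and untreated blank. Cells were harvested, rinsed in PBS and fixed in 80% ethanol at −20 °C. They were stained with propidium iodide and analysed by flow cytometry. The sub-diploid (apoptotic) population is expressed as a percentage of all cells.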

HeLa [8] = test: Antiproliferative activity against human HeLa cells assessed as morphological changes at 20 uM after 24 hrs using DAPI staining by fluorescence microscopy; format: functional, cell-based
How it was run: (§4)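 HeLa cells were exposed 24 h to 5, 10 or 20 μM compound, with untreated and DMSO controls. Morphology (cell rounding, detachment from substratum) was examined.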

HeLa [9] = test: Antiproliferative activity against human HeLa cells assessed as morphological changes at 10 uM after 24 hrs using DAPI staining by fluorescence microscopy; format: functional, cell-based; how it was run: as §4
HeLa [10] = test: Antiproliferative activity against human HeLa cells assessed as morphological changes at 5 uM after 24 hrs using DAPI staining by fluorescence microscopy; format: functional, cell-based; how it was run: as §4
HeLa [11] = test: Antiproliferative activity against human HeLa cells assessed as DNA fragmentation at 5 uM after 24 hrs using […] DAPI staining by fluorescence microscopy; format: functional, cell-based; how it was run: as §3
HeLa [12] = test: Antiproliferative activity against human HeLa cells at 10 uM after 30 hrs by MTT assay; format: functional; how it was run: as §2

| Structure (SMILES) | IC50 (PC-3) [µM] | IC50 (A549) [µM] | IC50 (HeLa [2]) [µM] | IC50 ([1]; read-out: IC50) [µM] | IC50 ([1]; read-out: pIC50 (converted)) [µM] | IC50 [3] [µM] | Activity (HeLa [4]) | Activity (HeLa [5]) [%] | Activity (HeLa [6]) | Activity (HeLa [7]) | Activity (HeLa [8]) | Activity (HeLa [9]) | Activity (HeLa [10]) | Activity (HeLa [11]) | Activity (HeLa [12]) [%] |
| --- | --- | --- | --- | --- | --- | --- | --- | --- | --- | --- | --- | --- | --- | --- | --- |
| COc1ccc2c(=O)cc(/C=C/c3ccc(OC(F)(F)F)cc3)oc2c1 | > 40 | > 40 | 9.9 | 20.1 | 20 | > 40 |  |  |  |  |  |  |  |  |  |
| COc1ccc(/C=C/c2cc(=O)c3c(OC)cc(OC)cc3o2)cc1 | > 40 | > 40 | 17.8 | 29.6 | 29.5 | > 40 |  |  |  |  |  |  |  |  |  |
| COc1cc(OC)c2c(=O)cc(/C=C/c3ccc(Br)cc3)oc2c1 | > 40 | > 40 | > 40 | > 40 | 60.3 | > 40 |  |  |  |  |  |  |  |  |  |
| COc1ccc2oc(/C=C/c3ccc(OC(F)(F)F)cc3)cc(=O)c2c1 | > 40 | > 40 | 9 | > 40 |  | > 40 |  |  |  |  |  |  |  |  |  |
| COc1cc(/C=C/c2cc(=O)c3c(OC)cc(OC)cc3o2)cc(OC)c1 | > 40 | 15.6 | 16.7 | 16.6 | 16.6 | 23.7 |  |  |  |  |  |  |  |  |  |
| COc1cc(OC)c2c(=O)cc(/C=C/c3ccc(OC(F)(F)F)cc3)oc2c1 | > 40 | 24.2 | > 40 | 26.6 | 26.3 | 12.5 |  |  |  |  |  |  |  |  |  |

More lines, main results first:

| IC50 (PC-3) [µM] | IC50 (A549) [µM] | IC50 (HeLa [2]) [µM] | Structure (SMILES) | IC50 ([1]; read-out: IC50) [µM] | IC50 ([1]; read-out: pIC50 (converted)) [µM] | IC50 [3] [µM] | Activity (HeLa [4]) | Activity (HeLa [5]) [%] | Activity (HeLa [6]) | Activity (HeLa [7]) | Activity (HeLa [8]) | Activity (HeLa [9]) | Activity (HeLa [10]) | Activity (HeLa [11]) | Activity (HeLa [12]) [%] |
| --- | --- | --- | --- | --- | --- | --- | --- | --- | --- | --- | --- | --- | --- | --- | --- |
| > 40 | 18.6 | 14.2 | COc1cc(OC)c2c(=O)cc(/C=C/c3ccc(F)cc3)oc2c1 | 19.9 | 20 | 29.2 |  |  |  |  |  |  |  |  |  |
| > 40 | > 40 | 19 | COc1cc(OC)c2c(=O)cc(/C=C/c3ccc(C(F)(F)F)cc3)oc2c1 | > 40 | 60.3 | 20.6 | Active |  |  |  |  |  |  |  |  |
| > 40 | > 40 | 4.9 | COc1ccc2c(=O)cc(/C=C/c3ccc(OC(F)(F)F)cc3)oc2c1OC | 30.9 | 30.9 | 12.4 |  | 15 | Active | Dose-dependent effect | Active | Active | Active | inactive | 60 |
| > 40 | > 40 | 9.1 | COc1cccc2oc(/C=C/c3ccc(OC(F)(F)F)cc3)cc(=O)c12 | 18.2 | 18.2 | 21 |  |  |  |  |  |  |  |  |  |
| > 40 | > 40 | 18.8 | COc1cc(OC)c2c(=O)cc(/C=C/c3ccncc3)oc2c1 | 25.2 | 25.1 | > 40 |  |  |  |  |  |  |  |  |  |
| > 40 | 21.5 | 10.1 | COc1cc(OC)c2c(=O)cc(/C=C/c3ccccc3)oc2c1 | > 40 |  | 26 | Active |  |  |  |  |  |  |  |  |
| > 40 | 19.7 | 9.6 | COc1cc(OC)c2c(=O)cc(/C=C/c3ccc([N+](=O)[O-])cc3)oc2c1 | 25.5 | 25.5 | 22 |  |  |  |  |  |  |  |  |  |
| > 40 | > 40 | 14.2 | COc1cc(OC)c2c(=O)cc(/C=C/c3ccc(Cl)cc3)oc2c1 | 26.1 | 26.3 | 26.9 |  |  |  |  |  |  |  |  |  |
| > 40 | 20.9 | 10.9 | COc1cc(OC)c2c(=O)cc(/C=C/c3ccc(OCC4CC4)cc3)oc2c1 | 16.6 | 16.6 | 22.1 |  |  |  |  |  |  |  |  |  |
| > 40 | > 40 | 16.4 | COc1cc(OC)c2c(=O)cc(/C=C/c3ccc4c(c3)OCO4)oc2c1 | 29.3 | 29.5 | 23.7 |  |  |  |  |  |  |  |  |  |
